Measured values published in ChEMBL document CHEMBL3286388, “Discovery of potent anticancer agent HJC0416, an orally bioavailable small molecule inhibitor of signal transducer and activator of transcription 3 (STAT3)” (Eur J Med Chem, 2014).
The source made the active and inactive calls. No cut-off for these calls is given here.

Key:
ASPC1 = assay: Antiproliferative activity against human AsPC1 cells assessed as inhibition of cell proliferation after 72 hrs by MTS assay; format: functional, cell-based; conditions: ASPC1, 72 h
How it was run: (§1)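 Cells seeded at 2 × 10^3 per well, exposed to DMSO or 0.01–100 µM (0.01, 0.1, 1, 5, 10, 100) for 72 h. MTS added, OD 550 nm read after 1 h at 37 °C. Quadruplicate wells for each concentration; IC50 reported.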

[1] = Antiproliferative activity against human PANC1 cells assessed as inhibition of cell proliferation after 72 hrs by MTS assay; format: functional, cell-based; conditions: PANC-1, 72 h; how it was run: as §1
MCF7 = assay: Antiproliferative activity against ER-positive human MCF7 cells assessed as inhibition of cell proliferation after 72 hrs by MTS assay; format: functional, cell-based; conditions: MCF7, 72 h; how it was run: as §1
MDA-MB-231 [2] = assay: Antiproliferative activity against ER-negative and triple-negative human MDA-MB-231 cells assessed as inhibition of cell proliferation after 72 hrs by MTS assay; format: functional, cell-based; conditions: MDA-MB-231, 72 h; how it was run: as §1
MDA-MB-231 [3] = assay: Inhibition of STAT3 promoter activity in human MDA-MB-231 cells at 5 uM after 24 hrs by dual luciferase reporter assay; format: functional; conditions: MDA-MB-231, 24 h
How it was run: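 MDA-MB-231 cells pretreated at 5 µM for 24 h, replated in RPMI-1640 with 10% FBS, and transfected 4 h later with pSTAT3-Luc plus renilla control (95:5, 0.5 µg DNA per well). Treated again for 24 h starting 5 h after transfection. RLU = firefly/renilla luciferase relative to DMSO control. Triplicate wells, at least 3 independent experiments.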

Mus musculus = assay: Toxicity in nude mouse xenografted with triple-negative human MDA-MB-231 cells assessed as body weight loss at 100 mg/kg, po administered via gavage for five days per week; format: organism-based; design: dose 100 mg/kg, route oral; conditions: in vivo
How it was run: (§2)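 Female nude mice, 6 weeks old, received 2.5 × 10^6 MDA-MB-231 cells in PBS into the 3rd mammary fat pad and were randomized (5–10 per group). Dosing began at 150 mm³ tumors for ip daily 10 mg/kg, or 110 mm³ for oral gavage 100 mg/kg five days per week. Vehicle was 50% DMSO/50% PEG. Body weight and tumor volume (0.5·L·W²) measured daily.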

MDA-MB-231 [4] = assay: Antitumor activity against triple-negative human MDA-MB-231 cells xenografted in nude mouse assessed as decrease in tumor volume at 100 mg/kg, po administered via gavage for five days per week; format: functional; conditions: MDA-MB-231, 120 h; how it was run: as §2
[5] = target: Signal transducer and activator of transcription 3 (Homo sapiens) (UniProt P40763); assay: Inhibition of STAT3 phosphorylation at Tyr705 in human MDA-MB-231 cells at 1 to 10 uM after 12 hrs by western blot analysis; format: cell-based
How it was run: (§3)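 MDA-MB-231 cells treated for 12 h. Lysates (40 µg protein, BCA) run on 10% SDS-PAGE and transferred to nitrocellulose. Blocked in 5% milk/1% Tween 20 in TBS, probed for pSTAT3 Y705, STAT3, active caspase-3, cyclin D1 and β-actin, ECL detection.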

MDA-MB-231 [6] = assay: Decrease in STAT3 protein expression in human MDA-MB-231 cells at 1 to 10 uM after 12 hrs by western blot analysis; format: functional, cell-based; how it was run: as §3
MDA-MB-231 [7] = assay: Antitumor activity against triple-negative human MDA-MB-231 cells xenografted in nude mouse assessed as decrease in tumor volume at 10 mg/kg, ip administered daily; format: functional; conditions: MDA-MB-231, ip, route intraperitoneal; how it was run: as §2
MDA-MB-231 [8] = assay: Induction of apoptosis in human MDA-MB-231 cells assessed as cleaved caspase-3 level at 1 to 10 uM after 12 hrs by western blot analysis; format: functional, cell-based; how it was run: as §3
MDA-MB-231 [9] = assay: Anticancer activity against human MDA-MB-231 cells assessed as cell growth inhibition, apoptosis and cellular morphological changes at 1 to 10 uM after 48 hrs by light microscopy; format: functional, cell-based
How it was run: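 Exponentially growing MDA-MB-231 cells incubated with compound for 48 h; growth, apoptosis and morphology judged under light microscopy.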

MDA-MB-231 [10] = assay: Downregulation of cyclin D1 protein expression in human MDA-MB-231 cells at 1 to 10 uM after 12 hrs by western blot analysis; format: functional, cell-based; how it was run: as §3

Sequence of Signal transducer and activator of transcription 3 (Homo sapiens) (P40763 whole entry): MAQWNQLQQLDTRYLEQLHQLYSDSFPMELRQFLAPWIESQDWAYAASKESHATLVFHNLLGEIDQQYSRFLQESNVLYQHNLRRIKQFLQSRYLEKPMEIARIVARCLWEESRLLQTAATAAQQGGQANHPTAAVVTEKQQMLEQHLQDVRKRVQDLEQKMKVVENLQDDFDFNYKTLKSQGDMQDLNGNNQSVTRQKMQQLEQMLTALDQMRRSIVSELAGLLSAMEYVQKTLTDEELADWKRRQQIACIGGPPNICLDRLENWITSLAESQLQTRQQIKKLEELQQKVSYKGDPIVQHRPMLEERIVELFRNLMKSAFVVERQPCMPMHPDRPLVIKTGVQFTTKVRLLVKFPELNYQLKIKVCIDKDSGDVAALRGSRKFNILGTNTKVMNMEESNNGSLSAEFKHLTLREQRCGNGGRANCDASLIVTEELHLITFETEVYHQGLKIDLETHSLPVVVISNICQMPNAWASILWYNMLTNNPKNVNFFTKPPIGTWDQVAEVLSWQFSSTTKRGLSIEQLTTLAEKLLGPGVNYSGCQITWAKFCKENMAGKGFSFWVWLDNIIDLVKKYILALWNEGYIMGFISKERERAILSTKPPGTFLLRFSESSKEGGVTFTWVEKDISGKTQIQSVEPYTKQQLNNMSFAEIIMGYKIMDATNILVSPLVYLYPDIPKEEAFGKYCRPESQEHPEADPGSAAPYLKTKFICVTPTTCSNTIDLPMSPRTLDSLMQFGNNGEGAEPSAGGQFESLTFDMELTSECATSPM

IC50 (ASPC1) [µM]	IC50 (MCF7) [µM]	IC50 (MDA-MB-231 [2]) [µM]	inhibition [5]	SMILES	IC50 [1] [µM]	inhibition at 5 µM (MDA-MB-231 [3]) [%]	Activity (Mus musculus)	inhibition in vivo at 100 mg/kg (MDA-MB-231 [4]) [%]	inhibition (MDA-MB-231 [6])	inhibition in vivo at 10 mg/kg (MDA-MB-231 [7]) [%]	Activity (MDA-MB-231 [8])	Activity (MDA-MB-231 [9])	inhibition (MDA-MB-231 [10])
1.07	4.08	2.86	–	CN1CCN(CCOc2ccc(Cl)cc2C(=O)Nc2ccc3c(c2)S(=O)(=O)C=C3)CC1	3.01	–	–	–	–	–	–	–	–
1.32	3.6	2.89	Active	O=[N+]([O-])c1ccc2c(c1)S(=O)(=O)C=C2	3.77	39	–	–	Active	–	–	Active	–
1.6	4.21	2.85	–	O=C(Nc1ccc2c(c1)S(=O)(=O)C=C2)c1cc(Cl)ccc1OC1CCNCC1	4.09	–	–	–	–	–	–	–	–
1.05	3.47	3.12	–	NCCOc1ccc(Cl)cc1C(=O)Nc1ccc2c(c1)S(=O)(=O)C=C2	2.25	–	–	–	–	–	–	–	–

More lines, now with the values behind:

SMILES	IC50 (ASPC1) [µM]	IC50 (MCF7) [µM]	IC50 (MDA-MB-231 [2]) [µM]	inhibition [5]	IC50 [1] [µM]	inhibition at 5 µM (MDA-MB-231 [3]) [%]	Activity (Mus musculus)	inhibition in vivo at 100 mg/kg (MDA-MB-231 [4]) [%]	inhibition (MDA-MB-231 [6])	inhibition in vivo at 10 mg/kg (MDA-MB-231 [7]) [%]	Activity (MDA-MB-231 [8])	Activity (MDA-MB-231 [9])	inhibition (MDA-MB-231 [10])
CN(C)CCOc1ccc(Cl)cc1C(=O)Nc1ccc2c(c1)S(=O)(=O)C=C2	1.14	3.5	2.69	–	3.38	–	–	–	–	–	–	–	–
CN1CCC(Oc2ccc(Cl)cc2C(=O)Nc2ccc3c(c2)S(=O)(=O)C=C3)CC1	1.04	3.53	2.68	–	1.36	–	–	–	–	–	–	–	–
NCCCOc1ccc(Cl)cc1C(=O)Nc1ccc2c(c1)S(=O)(=O)C=C2	0.04	1.76	1.97	Active	1.88	51	Non-toxic	46	Active	67	Active	Active	Active
O=C(Nc1ccc2c(c1)S(=O)(=O)C=C2)c1cc(Cl)ccc1OCCBr	–	> 10	> 10	–	–	–	–	–	–	–	–	–	–
O=C(Nc1ccc2c(c1)S(=O)(=O)C=C2)c1cc(Cl)ccc1OCCN1CCOCC1	1.37	0.49	5.43	–	6.95	–	–	–	–	–	–	–	–
CNCCOc1ccc(Cl)cc1C(=O)Nc1ccc2c(c1)S(=O)(=O)C=C2	2.05	3.15	3.12	–	3.09	–	–	–	–	–	–	–	–
COC1CS(=O)(=O)c2cc(NC(=O)c3cc(Cl)ccc3O)ccc21 (configuration not stated)	8.46	6.07	7.05	–	8.39	–	–	–	–	–	–	–	–
O=C(Nc1ccc2c(c1)S(=O)(=O)C=C2)c1cc(Cl)ccc1OCCN1CCCCC1	1.42	3.74	2.51	–	1.81	–	–	–	–	–	–	–	–
O=C(Nc1ccc2c(c1)S(=O)(=O)C=C2)c1cc(Cl)ccc1OCCN1CCNCC1	1.02	2.56	3.29	–	3.69	–	–	–	–	–	–	–	–
O=C(Nc1ccc2c(c1)S(=O)(=O)C=C2)c1cc(Cl)ccc1OCCF	1.37	4	4.42	–	9.53	–	–	–	–	–	–	–	–
